In ChEMBL document CHEMBL2346527, “Kinase scaffold repurposing for neglected disease drug discovery: discovery of an efficacious, lapatinib-derived lead compound for trypanosomiasis” (J Med Chem, 2013):

Legend:
[1] = tested on: Trypanosoma brucei brucei; assay: Antitrypanosomal activity against bloodstream form Trypanosoma brucei brucei Lister 427 after 48 hrs by hemocytometer; type: functional, organism-based; details: Lister 427, 48 h
How it was run: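 Bloodstream Lister 427 cells were seeded at 2 × 10^3 cells/ml in HMI-9 medium and given drug from 200X DMSO stocks, with DMSO as control. Three independent experiments, each dose in duplicate (n = 6).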

HepG2 = assay: Cytotoxicity against human HepG2 cells after 48 hrs by MTT assay; type: cell-based; details: HepG2, 48 h
How it was run: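 HepG2 cytotoxicity was read by an MTT assay adapted to 384-well format. IC50 was fitted by nonlinear regression (sigmoidal dose-response, variable slope).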

Structure (SMILES) | EC50 [1] | IC50 (HepG2)
O=C(c1ccc(-c2ccc3ncnc(Nc4ccc(OCc5cccc(F)c5)c(Cl)c4)c3c2)cc1)N1CCCCC1 | 940 nM | –
Fc1cccc(COc2ccc(Nc3ncnc4ccc(-c5ccc(N6CCCCC6)cc5)cc34)cc2Cl)c1 | 380 nM | –
O=S1(=O)CCN(Cc2ccc(-c3ccc4ncnc(Nc5ccc(OCc6ccccc6)c(Cl)c5)c4c3)o2)CC1 | 410 nM | –
Clc1cc(Nc2ncnc3ccc(-c4cccc(N5CCOCC5)c4)cc23)ccc1OCc1ccccc1 | 230 nM | > 20000 nM
CS(=O)(=O)c1ccc(-c2ccc3ncnc(Nc4ccc(OCc5cccc(F)c5)c(Cl)c4)c3c2)cc1 | 900 nM | > 15000 nM
CS(=O)(=O)CCN(Cc1ccccc1)Cc1ccc(-c2ccc3ncnc(Nc4ccc(OCc5cccc(F)c5)c(Cl)c4)c3c2)o1 | 1510 nM | –
Cc1ccc(-c2ccc3ncnc(Nc4ccc(OCc5cccc(F)c5)c(Cl)c4)c3c2)c2ccccc12 | 2270 nM | –
O=S(=O)(c1ccc(-c2ccc3ncnc(Nc4ccc(OCc5cccc(F)c5)cc4)c3c2)cc1)N1CCOCC1 | 650 nM | > 15000 nM
COc1cc(Nc2ncnc3ccc(-c4ccc(S(=O)(=O)N5CCOCC5)cc4)cc23)ccc1OCc1cccc(F)c1 | 1880 nM | > 15000 nM
O=S(=O)(c1ccc(-c2ccc3ncnc(Nc4ccccc4)c3c2)cc1)N1CCOCC1 | 1440 nM | > 3000 nM
O=S(=O)(c1ccc(-c2ccc3ncnc(Nc4ccc(OCc5cccc(Cl)c5)c(Cl)c4)c3c2)cc1)N1CCOCC1 | 660 nM | > 15000 nM
O=S(=O)(c1ccc(-c2ccc3ncnc(Nc4ccc(OCc5cccc(F)c5F)c(Cl)c4)c3c2)cc1)N1CCOCC1 | 820 nM | > 15000 nM
NCCCC(N)(C(=O)O)C(F)F (configuration not stated) [EFLORNITHINE] | 16400 nM | –
O=S(=O)(c1ccc(-c2ccc3ncnc(Nc4ccc(OCc5ccc(C(F)(F)F)c(F)c5)c(Cl)c4)c3c2)cc1)N1CCOCC1 | 540 nM | > 15000 nM
Fc1cccc(COc2ccc(Nc3ncnc4ccc(-c5ccc(CN6CCOCC6)cc5)cc34)cc2Cl)c1 | 990 nM | 12900 nM
O=S(=O)(c1cccc(-c2ccc3ncnc(Nc4ccc(OCc5cccc(F)c5)c(Cl)c4)c3c2)c1)N1CCCCC1 | 460 nM | > 15000 nM
O=S(=O)(c1ccc(-c2ccc3ncnc(Nc4ccc(O)c(Cl)c4)c3c2)cc1)N1CCOCC1 | 1060 nM | > 15000 nM
Oc1ccc(-c2ccc3ncnc(Nc4ccc(OCc5cccc(F)c5)c(Cl)c4)c3c2)cc1 | 6450 nM | –
CS(=O)(=O)c1cccc(-c2ccc3ncnc(Nc4ccc(OCc5cccc(F)c5)c(Cl)c4)c3c2)c1 | 3210 nM | > 15000 nM
Fc1cccc(COc2ccc(Nc3ncnc4ccc(-c5ccc(CN6CCCCC6)cc5)cc34)cc2Cl)c1 | 1500 nM | –
Cc1nnc(-c2cccc(-c3ccc4ncnc(Nc5ccc(OCc6cccc(F)c6)c(Cl)c5)c4c3)c2)o1 | 4210 nM | –

Structure (SMILES) | EC50 [1] | IC50 (HepG2)
O=S(=O)(c1ccc(-c2ccc3ncnc(Nc4ccc(OCc5cc(F)cc(F)c5F)c(Cl)c4)c3c2)cc1)N1CCOCC1 | 1120 nM | > 3000 nM
O=S(=O)(c1ccc(-c2ccc3ncnc(Nc4ccc(OCc5cccc(F)c5)c(Cl)c4)c3c2)cc1)N1CCNCC1 | 280 nM | 3320 nM
c1ccc(Nc2ncnc3ccc(-c4cccc(N5CCOCC5)c4)cc23)cc1 | 11000 nM | 7020 nM
Fc1cccc(COc2ccc(Nc3ncnc4ccc(-c5cccc(CN6CCCCC6)c5)cc34)cc2Cl)c1 | 650 nM | –
Fc1cccc(COc2ccc(Nc3ncnc4ccc(-c5cccc(N6CCCCC6)c5)cc34)cc2Cl)c1 | 760 nM | > 15000 nM
O=S(=O)(c1ccc(-c2ccc3ncnc(Nc4ccc(OCc5ccccc5F)c(Cl)c4)c3c2)cc1)N1CCOCC1 | 1650 nM | > 15000 nM
Fc1cccc(COc2ccc(Nc3ncnc4ccc(-c5ccc(N6CCOCC6)cc5)cc34)cc2Cl)c1 | 1910 nM | 9600 nM
CCCS(=O)(=O)CCNCc1ccc(-c2ccc3ncnc(Nc4ccc(OCc5cccc(F)c5)c(Cl)c4)c3c2)o1 | 430 nM | –
CN1CCN(S(=O)(=O)c2ccc(-c3ccc4ncnc(Nc5ccc(OCc6cccc(F)c6)c(Cl)c5)c4c3)cc2)CC1 | 530 nM | > 15000 nM
Fc1cccc(COc2ccc(Nc3ncnc4ccc(-c5cccc6ncccc56)cc34)cc2Cl)c1 | 4530 nM | –
Fc1cccc(COc2ccc(Nc3ncnc4ccc(-c5ccccc5Oc5ccccc5)cc34)cc2Cl)c1 | 5300 nM | –
O=S(=O)(CCSCc1ccc(-c2ccc3ncnc(Nc4ccc(OCc5cccc(F)c5)c(Cl)c4)c3c2)o1)c1ccccc1 | 550 nM | –
CC(C)S(=O)(=O)CCNCc1ccc(-c2ccc3ncnc(Nc4ccc(OCc5cccc(F)c5)c(Cl)c4)c3c2)o1 | 480 nM | –
Fc1cccc(COc2ccc(Nc3ncnc4ccc(-c5cc6ccccc6s5)cc34)cc2Cl)c1 | 5980 nM | –
O=S(=O)(c1ccc(-c2ccc3ncnc(Nc4ccc(OCc5cccc(F)c5)c(Cl)c4)c3c2)cc1)N1CCCCC1 | 320 nM | > 15000 nM
O=C(c1cccc(-c2ccc3ncnc(Nc4ccc(OCc5cccc(F)c5)c(Cl)c4)c3c2)c1)N1CCOCC1 | 550 nM | –
O=C(c1ccc(-c2ccc3ncnc(Nc4ccc(OCc5cccc(F)c5)c(Cl)c4)c3c2)cc1)N1CCOCC1 | 1210 nM | –
CS(=O)(=O)CCNCc1ccc(-c2ccc3ncnc(Nc4ccc(OCc5ccccc5)c(Br)c4)c3c2)o1 | 560 nM | –
CC1(C)OB(O)c2cc(NC(=O)c3ccc(F)cc3C(F)(F)F)ccc21 [ACOZIBOROLE] | 794 nM | –
O=S(=O)(c1cccc(-c2ccc3ncnc(Nc4ccc(OCc5cccc(F)c5)c(Cl)c4)c3c2)c1)N1CCCC1 | 250 nM | > 15000 nM
CC(C)(C)NS(=O)(=O)c1ccccc1-c1ccc2ncnc(Nc3ccc(OCc4cccc(F)c4)c(Cl)c3)c2c1 | 4660 nM | –

Structure (SMILES) | EC50 [1] | IC50 (HepG2)
CN(C)S(=O)(=O)c1ccccc1-c1ccc2ncnc(Nc3ccc(OCc4cccc(F)c4)c(Cl)c3)c2c1 | 1040 nM | > 15000 nM
O=C(c1cccc(-c2ccc3ncnc(Nc4ccc(OCc5cccc(F)c5)c(Cl)c4)c3c2)c1)N1CCCCC1 | 140 nM | > 6000 nM
O=S(=O)(c1ccc(-c2ccc3ncnc(Nc4ccc(OCc5cccc(F)c5)c(Cl)c4)c3c2)cc1)N1CCCC1 | 350 nM | > 15000 nM
c1ccc(COc2ccc(Nc3ncnc4ccc(-c5cccc(N6CCOCC6)c5)cc34)cc2)cc1 | 180 nM | > 20000 nM
O=S(=O)(c1cccc(-c2ccc3ncnc(Nc4ccc(OCc5cccc(F)c5)c(Cl)c4)c3c2)c1)N1CCOCC1 | – | > 15000 nM
O=S(=O)(c1ccc(-c2ccc3ncnc(Nc4ccc(OCc5cccc(Br)c5)c(Cl)c4)c3c2)cc1)N1CCOCC1 | 680 nM | > 15000 nM
Cc1ccc(Nc2ncnc3ccc(-c4ccc(S(=O)(=O)N5CCOCC5)cc4)cc23)cc1 | 1150 nM | > 15000 nM
COc1ccc(Nc2ncnc3ccc(-c4ccc(S(=O)(=O)N5CCOCC5)cc4)cc23)cc1Cl | 820 nM | > 15000 nM
O=c1[nH]cc(-c2ccc3ncnc(Nc4ccc(OCc5cccc(F)c5)c(Cl)c4)c3c2)c(=O)[nH]1 | 22600 nM | –
O=S(=O)(c1ccc(-c2ccc3ncnc(Nc4ccc(OCc5cccc(F)c5)c(Cl)c4)c3c2)cc1)N1CCSCC1 | 470 nM | > 15000 nM
COc1cccc(COc2ccc(Nc3ncnc4ccc(-c5ccc(S(=O)(=O)N6CCOCC6)cc5)cc34)cc2Cl)c1 | 1430 nM | > 15000 nM
O=S(=O)(c1ccc(-c2ccc3ncnc(Nc4ccc(OCc5ccccc5)c(Cl)c4)c3c2)cc1)N1CCOCC1 | 1350 nM | > 15000 nM
Fc1cccc(COc2ccc(Nc3ncnc4ccc(-c5cccc(CN6CCOCC6)c5)cc34)cc2Cl)c1 | 360 nM | –
O=C(NC1CC1)c1cccc(-c2ccc3ncnc(Nc4ccc(OCc5cccc(F)c5)c(Cl)c4)c3c2)c1 | 4500 nM | –
N=C(N)c1ccc(OCCCCCOc2ccc(C(=N)N)cc2)cc1 [PENTAMIDINE] | 3.5 nM | –
CS(=O)(=O)CCN(CC#N)Cc1ccc(-c2ccc3ncnc(Nc4ccc(OCc5cccc(F)c5)c(Cl)c4)c3c2)o1 [GW616030X] | 520 nM | –
Nc1nc(N)nc(Nc2ccc([As]3SCC(CO)S3)cc2)n1 (configuration not stated) [MELARSOPROL] | 6.3 nM | –
O=S(=O)(c1ccc(-c2ccc3ncnc(Nc4ccc(OCc5ccc(F)cc5)c(Cl)c4)c3c2)cc1)N1CCOCC1 | 1340 nM | > 15000 nM
CN1CCCN(S(=O)(=O)c2ccc(-c3ccc4ncnc(Nc5ccc(OCc6cccc(F)c6)c(Cl)c5)c4c3)cc2)CC1 | 810 nM | 1810 nM
O=S(=O)(c1ccc(-c2ccc3ncnc(Nc4ccc(OCc5cccc(F)c5)c(Cl)c4)c3c2)cc1)N1CCOCC1 | 1390 nM | > 15000 nM
CCNC(=O)c1ccc(-c2ccc3ncnc(Nc4ccc(OCc5cccc(F)c5)c(Cl)c4)c3c2)cc1F | 3850 nM | –
